ChEMBL document CHEMBL4699485, “Discovery and Development of SPR519 as a Potent, Selective, and Orally Bioavailable Inhibitor of PI3Kα and mTOR Kinases for the Treatment of Solid Tumors” (J Med Chem, 2020)
Active and inactive are the calls of the source. The rule behind the calls is not given here.

Columns and labels:
[1] = target: Glycogen synthase kinase-3 beta (Homo sapiens) (UniProt P49841); assay: Inhibition of human GSK3B at 1 uM using fluorescently labeled peptide substrate measured after 3 hrs by microfluidic mobility shift assay relative to control
Chain of Glycogen synthase kinase-3 beta (Homo sapiens) (P49841 whole entry, looked up): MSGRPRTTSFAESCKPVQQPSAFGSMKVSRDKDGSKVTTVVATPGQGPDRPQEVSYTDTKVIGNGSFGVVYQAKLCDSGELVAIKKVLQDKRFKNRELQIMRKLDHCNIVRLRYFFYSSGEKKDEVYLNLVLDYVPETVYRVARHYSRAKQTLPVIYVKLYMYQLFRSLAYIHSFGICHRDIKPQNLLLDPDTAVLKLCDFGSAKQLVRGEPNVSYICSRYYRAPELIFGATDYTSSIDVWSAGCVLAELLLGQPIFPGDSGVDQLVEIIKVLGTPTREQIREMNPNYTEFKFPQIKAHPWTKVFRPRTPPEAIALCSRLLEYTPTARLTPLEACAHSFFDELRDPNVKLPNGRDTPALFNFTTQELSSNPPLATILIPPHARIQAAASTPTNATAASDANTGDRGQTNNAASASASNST
Summary of the method: (§1)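 Single-concentration screen at 1 µM in duplicate, 1% final DMSO. Kinase (typically 1 nM), fluorescently labeled peptide substrate (typically 1 µM), ATP at Km and Mg²⁺ incubated about 3 h at 25 °C, then EDTA-quenched. Substrate and phosphorylated product separated by microfluidic electrophoresis and quantified by fluorescence.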

[2] = Drug level in Swiss mouse brain at 30 mg/kg, po administered twice daily via gavage for 5 days and measured post last dose by LC-MS/MS analysis; format: ADME, organism-based; conditions: in vivo, 120 h, time 5 day
Summary of the method: (§2)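 Female Swiss mice (n=3) given 30 mg/kg in 0.5% CMC/Tween 80 by oral gavage twice daily for 5 days, with two vehicle controls. After sacrifice, liver, kidney, lung, uterus and brain were collected, homogenized in water and solvent-extracted. Drug concentration (ng/g) measured by LC-MS/MS.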

[3] = Toxicity in Swiss mouse assessed as morphological changes in lung at 30 mg/kg, po administered twice daily via gavage for 5 days and measured post last dose; format: organism-based; conditions: in vivo, 120 h, time 5 day
Summary of the method: (§3)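 Female Swiss mice (3 treated, 2 controls) were gavaged twice daily for 5 days, with compound in 0.5% CMC and Tween 80. After the last dosing the animals were sacrificed. Liver, kidney, lung, uterus and brain were excised and inspected visually for morphology and color change.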

[4] = Drug level in Swiss mouse kidney at 30 mg/kg, po administered twice daily via gavage for 5 days and measured post last dose by LC-MS/MS analysis; format: ADME, organism-based; conditions: time 5 day, read-out: Drug uptake; summary of the method: as §2
[5] = AUC in Swiss mouse at 3 mg/kg, po via gavage by LC-MS/MS analysis; format: ADME, organism-based; set-up: dose 3 mg/kg; conditions: in vivo
Summary of the method: (§4)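 Female Swiss mice (n=3/group), fasted overnight, given single oral gavage dose in 0.5% CMC/0.5% Tween 80 (10 mL/kg) at 1, 3 or 10 mg/kg. Serial blood sampling at 0.16–8 h into heparinized tubes. Plasma extracted with acetonitrile containing verapamil internal standard and quantified by LC-MS/MS. Cmax, Tmax, AUC and t1/2 derived from the concentration–time profile.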

[6] = Toxicity in Swiss mouse assessed as discoloration of uterus at 30 mg/kg, po administered twice daily via gavage for 5 days and measured post last dose; format: organism-based; conditions: in vivo, 120 h, time 5 day; summary of the method: as §3
[7] = Drug level in Swiss mouse uterus at 30 mg/kg, po administered twice daily via gavage for 5 days and measured post last dose by LC-MS/MS analysis; format: ADME, organism-based; conditions: time 5 day, read-out: Drug uptake; summary of the method: as §2
Homo sapiens = species on record: Homo sapiens; assay: Channel blockade of human ERG G601S mutant expressed in mammalian expression system assessed as effect on surface expression of channel at 1 to 30 uM by HERG-Lite assay; conditions: dose microM 1-30
Summary of the method: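 HERG-lite assay scoring both channel blocking and trafficking inhibition, with test compound at 1, 10 and 30 µM. Geldanamycin (1 µM) served as the trafficking-inhibition reference and astemizole as the standard hERG binder.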

[8] = Toxicity in Swiss mouse assessed as loss of appetite at 10 mg/kg, po administered twice daily via gavage for 5 days and measuring daily during compound dosing; format: organism-based; conditions: in vivo, 120 h, time 5 day
Summary of the method: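 Female Swiss mice (3 treated, 2 vehicle controls) received oral gavage twice daily for 5 days, with compound formulated in 0.5% CMC and Tween 80. Body weight, body temperature, body coat, feed intake, eyes, feces and general activity were observed daily.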

[9] = target: Angiopoietin-1 receptor (Homo sapiens) (UniProt Q02763); assay: Inhibition of human TIE2 at 1 uM using fluorescently labeled peptide substrate measured after 3 hrs by microfluidic mobility shift assay relative to control; summary of the method: as §1
Chain of Angiopoietin-1 receptor (Homo sapiens) (Q02763 whole entry): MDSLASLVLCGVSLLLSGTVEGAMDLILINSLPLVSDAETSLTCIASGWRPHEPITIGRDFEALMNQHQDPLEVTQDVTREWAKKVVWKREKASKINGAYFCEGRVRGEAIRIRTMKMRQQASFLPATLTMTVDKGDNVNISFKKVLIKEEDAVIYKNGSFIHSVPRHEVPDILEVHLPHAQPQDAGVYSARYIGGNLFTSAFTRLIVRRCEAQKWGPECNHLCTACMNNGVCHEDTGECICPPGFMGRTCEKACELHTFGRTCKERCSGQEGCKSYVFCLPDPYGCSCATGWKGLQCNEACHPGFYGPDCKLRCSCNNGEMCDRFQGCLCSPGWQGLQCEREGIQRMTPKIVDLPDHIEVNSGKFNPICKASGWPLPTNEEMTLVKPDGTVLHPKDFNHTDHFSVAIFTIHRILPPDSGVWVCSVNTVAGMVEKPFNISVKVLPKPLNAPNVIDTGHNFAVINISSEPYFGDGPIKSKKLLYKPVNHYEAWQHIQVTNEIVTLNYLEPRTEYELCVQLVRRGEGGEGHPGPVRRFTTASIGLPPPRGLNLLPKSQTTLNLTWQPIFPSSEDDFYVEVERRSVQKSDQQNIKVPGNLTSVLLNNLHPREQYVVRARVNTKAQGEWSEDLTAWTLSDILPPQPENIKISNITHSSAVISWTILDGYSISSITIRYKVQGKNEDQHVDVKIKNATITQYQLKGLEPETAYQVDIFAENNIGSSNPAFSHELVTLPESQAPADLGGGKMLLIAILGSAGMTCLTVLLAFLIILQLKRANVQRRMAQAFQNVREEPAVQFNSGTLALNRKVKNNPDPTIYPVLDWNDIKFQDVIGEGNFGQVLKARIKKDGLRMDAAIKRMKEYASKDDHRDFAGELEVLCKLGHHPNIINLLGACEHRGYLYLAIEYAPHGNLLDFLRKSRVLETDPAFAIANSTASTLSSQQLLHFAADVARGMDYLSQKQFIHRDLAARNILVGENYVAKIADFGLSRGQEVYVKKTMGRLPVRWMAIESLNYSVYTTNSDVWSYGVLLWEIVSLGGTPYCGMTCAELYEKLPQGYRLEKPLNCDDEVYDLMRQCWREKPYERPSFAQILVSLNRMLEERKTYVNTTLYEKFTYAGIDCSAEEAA

[10] = target: Ribosomal protein S6 kinase beta-2 (Homo sapiens) (UniProt Q9UBS0); assay: Inhibition of human RPS6KB2 at 1 uM using fluorescently labeled peptide substrate measured after 3 hrs by microfluidic mobility shift assay relative to control; summary of the method: as §1
Chain of Ribosomal protein S6 kinase beta-2 (Homo sapiens) (Q9UBS0 whole entry, canonical isoform): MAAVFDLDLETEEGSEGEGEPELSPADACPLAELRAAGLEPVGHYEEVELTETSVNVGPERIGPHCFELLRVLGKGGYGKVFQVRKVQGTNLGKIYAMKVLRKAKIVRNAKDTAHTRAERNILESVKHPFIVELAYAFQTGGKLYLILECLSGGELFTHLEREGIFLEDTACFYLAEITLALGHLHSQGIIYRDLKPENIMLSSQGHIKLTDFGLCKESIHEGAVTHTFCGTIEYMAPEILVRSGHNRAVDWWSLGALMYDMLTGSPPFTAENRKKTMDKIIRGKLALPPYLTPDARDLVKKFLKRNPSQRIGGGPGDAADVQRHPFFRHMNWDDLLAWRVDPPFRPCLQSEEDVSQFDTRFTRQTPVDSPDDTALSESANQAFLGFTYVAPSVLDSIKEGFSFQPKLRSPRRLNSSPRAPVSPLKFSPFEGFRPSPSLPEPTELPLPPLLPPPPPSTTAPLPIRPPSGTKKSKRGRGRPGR

Cytochrome P450 2D6 = Cytochrome P450 2D6 (Homo sapiens, UniProt P10635); assay: Inhibition of CYP2D6 in human liver microsomes using isoform-specific probe substrates preincubated for 5 mins followed by NADPH addition by LC-MS/MS analysis; format: ADME
Chain of Cytochrome P450 2D6 (P10635 whole entry, canonical isoform): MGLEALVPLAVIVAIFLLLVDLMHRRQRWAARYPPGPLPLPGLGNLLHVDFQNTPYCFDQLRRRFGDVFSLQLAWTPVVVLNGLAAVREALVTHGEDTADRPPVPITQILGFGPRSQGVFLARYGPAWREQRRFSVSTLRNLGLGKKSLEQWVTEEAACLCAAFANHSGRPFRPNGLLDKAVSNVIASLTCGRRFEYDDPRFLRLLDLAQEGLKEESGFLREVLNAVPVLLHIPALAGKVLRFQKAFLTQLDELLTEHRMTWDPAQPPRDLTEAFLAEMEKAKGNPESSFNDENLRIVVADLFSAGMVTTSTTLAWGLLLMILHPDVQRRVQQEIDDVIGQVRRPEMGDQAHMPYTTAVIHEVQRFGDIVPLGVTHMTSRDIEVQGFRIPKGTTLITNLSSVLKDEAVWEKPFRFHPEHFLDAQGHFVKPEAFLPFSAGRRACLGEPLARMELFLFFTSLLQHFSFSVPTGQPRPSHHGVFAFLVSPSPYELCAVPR
Summary of the method: (§5)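 Human liver microsomes premixed with buffer and a CYP-specific FDA-recommended probe substrate, then spiked with inhibitor, in duplicate. After 5 min preincubation at 37 °C, reaction started with NADPH and run at 37 °C for a set time, then quenched. Metabolite formation quantified by HPLC/LC-MS/MS to derive the concentration giving 50% inhibition.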

[11] = Tmax in Swiss mouse at 1 mg/kg, po via gavage by LC-MS/MS analysis; format: ADME, organism-based; conditions: in vivo
Summary of the method: (§6)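 Female Swiss mice (n=3/group) were fasted overnight, then gavaged with compound in 0.5% CMC/0.5% Tween 80 at 10 mL/kg. Serial blood samples at 0.16, 0.5, 1, 2, 4, 6 and 8 h were taken into heparinized tubes and spun to plasma. Plasma was extracted with acetonitrile containing verapamil (400 ng/mL) and quantified by LC-MS/MS against plasma calibration curves. Tmax was derived from the concentration–time profile.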

[12] = target: Sphingosine kinase 1 (Homo sapiens) (UniProt Q9NYA1); assay: Inhibition of human SPHK1 at 1 uM using fluorescently labeled peptide substrate measured after 3 hrs by microfluidic mobility shift assay relative to control; summary of the method: as §1
Cytochrome P450 3A4 = Cytochrome P450 3A4 (Homo sapiens, UniProt P08684); assay: Inhibition of CYP3A4 in human liver microsomes using isoform-specific probe substrates preincubated for 5 mins followed by NADPH addition by LC-MS/MS analysis; format: ADME; summary of the method: as §5
Chain of Cytochrome P450 3A4 (P08684 whole entry, canonical isoform): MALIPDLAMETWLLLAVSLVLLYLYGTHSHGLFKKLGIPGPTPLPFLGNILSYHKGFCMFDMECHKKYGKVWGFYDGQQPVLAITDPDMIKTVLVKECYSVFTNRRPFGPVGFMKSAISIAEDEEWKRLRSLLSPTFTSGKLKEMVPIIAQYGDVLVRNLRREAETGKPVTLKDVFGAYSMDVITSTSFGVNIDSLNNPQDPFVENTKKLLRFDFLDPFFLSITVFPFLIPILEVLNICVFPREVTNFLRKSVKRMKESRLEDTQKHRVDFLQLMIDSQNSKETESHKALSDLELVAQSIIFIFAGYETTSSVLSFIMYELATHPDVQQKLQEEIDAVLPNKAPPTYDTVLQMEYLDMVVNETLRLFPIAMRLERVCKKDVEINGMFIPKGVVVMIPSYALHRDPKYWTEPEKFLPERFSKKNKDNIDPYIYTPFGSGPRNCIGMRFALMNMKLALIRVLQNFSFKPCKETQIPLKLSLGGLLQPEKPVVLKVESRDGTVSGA

[13] = Cmax in Swiss mouse at 10 mg/kg, po via gavage by LC-MS/MS analysis; format: ADME, organism-based; set-up: route oral, dose 10 mg/kg; conditions: in vivo; summary of the method: as §4
[14] = target: Ribosomal protein S6 kinase beta-1 (Homo sapiens) (UniProt P23443); assay: Inhibition of human P70S6K1 at 1 uM using fluorescently labeled peptide substrate measured after 3 hrs by microfluidic mobility shift assay relative to control; summary of the method: as §1
[15] = Toxicity in Swiss mouse assessed as morphological changes in liver at 30 mg/kg, po administered twice daily via gavage for 5 days and measured post last dose; format: organism-based; conditions: in vivo, 120 h, time 5 day; summary of the method: as §3
[16] = Tmax in Swiss mouse at 3 mg/kg, po via gavage by LC-MS/MS analysis; format: ADME, organism-based; conditions: in vivo; summary of the method: as §6
[17] = Metabolic stability in human liver microsomes assessed as parent compound remaining at 10 uM remaining after 120 mins in presence of NADPH by HPLC analysis; format: ADME, Microsome; conditions: read-out: Stabilty
Summary of the method: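 Compound at 10 µM was incubated with 0.5 mg/mL liver microsomes and 1 mM NADPH (final). Samples were taken at 0, 15, 30, 60 and 120 min and stopped with acetonitrile, then centrifuged and the supernatant analysed by HPLC. Percent parent remaining was set relative to the 0 min peak area (100%).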

[18] = Elimination half life in Swiss mouse at 1 mg/kg, po via gavage by LC-MS/MS analysis; format: ADME, organism-based; conditions: in vivo, read-out: beta t1/2 (converted); summary of the method: as §4
[19] = target: PI3-kinase p110-alpha/p85-alpha (Homo sapiens, UniProt P42336); assay: Inhibition of recombinant human full-length N-terminal His-tagged p110 alpha/p85 alpha expressed in baculovirus expression system using PIP2 as substrate preincubated for 15 mins followed by substrate addition and measured after 60 mins by ADP HiLyte 647 tracer bound ADP2 antibody-Tb conjugate based HTRF assay
Chain of PI3-kinase p110-alpha/p85-alpha (P27986 whole entry): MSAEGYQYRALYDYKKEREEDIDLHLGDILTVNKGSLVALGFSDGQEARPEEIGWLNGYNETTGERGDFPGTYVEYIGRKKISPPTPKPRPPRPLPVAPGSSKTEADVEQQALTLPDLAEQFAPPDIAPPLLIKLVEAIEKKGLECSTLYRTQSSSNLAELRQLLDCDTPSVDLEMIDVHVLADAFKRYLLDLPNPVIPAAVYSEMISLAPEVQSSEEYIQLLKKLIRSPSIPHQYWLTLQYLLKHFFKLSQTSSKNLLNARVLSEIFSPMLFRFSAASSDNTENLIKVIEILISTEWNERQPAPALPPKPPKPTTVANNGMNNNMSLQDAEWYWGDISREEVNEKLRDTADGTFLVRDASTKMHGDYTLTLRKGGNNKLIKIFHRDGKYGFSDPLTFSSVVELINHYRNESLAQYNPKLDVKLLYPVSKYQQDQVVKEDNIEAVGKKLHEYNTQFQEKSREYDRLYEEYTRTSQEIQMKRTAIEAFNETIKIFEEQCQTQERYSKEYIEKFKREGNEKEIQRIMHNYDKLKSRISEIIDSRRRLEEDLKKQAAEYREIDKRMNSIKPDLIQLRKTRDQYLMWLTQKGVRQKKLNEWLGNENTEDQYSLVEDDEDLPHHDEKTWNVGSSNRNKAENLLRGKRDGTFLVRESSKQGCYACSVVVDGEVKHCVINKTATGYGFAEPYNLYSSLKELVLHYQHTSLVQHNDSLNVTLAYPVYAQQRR
Chain of PI3-kinase p110-alpha/p85-alpha (P42336 whole entry): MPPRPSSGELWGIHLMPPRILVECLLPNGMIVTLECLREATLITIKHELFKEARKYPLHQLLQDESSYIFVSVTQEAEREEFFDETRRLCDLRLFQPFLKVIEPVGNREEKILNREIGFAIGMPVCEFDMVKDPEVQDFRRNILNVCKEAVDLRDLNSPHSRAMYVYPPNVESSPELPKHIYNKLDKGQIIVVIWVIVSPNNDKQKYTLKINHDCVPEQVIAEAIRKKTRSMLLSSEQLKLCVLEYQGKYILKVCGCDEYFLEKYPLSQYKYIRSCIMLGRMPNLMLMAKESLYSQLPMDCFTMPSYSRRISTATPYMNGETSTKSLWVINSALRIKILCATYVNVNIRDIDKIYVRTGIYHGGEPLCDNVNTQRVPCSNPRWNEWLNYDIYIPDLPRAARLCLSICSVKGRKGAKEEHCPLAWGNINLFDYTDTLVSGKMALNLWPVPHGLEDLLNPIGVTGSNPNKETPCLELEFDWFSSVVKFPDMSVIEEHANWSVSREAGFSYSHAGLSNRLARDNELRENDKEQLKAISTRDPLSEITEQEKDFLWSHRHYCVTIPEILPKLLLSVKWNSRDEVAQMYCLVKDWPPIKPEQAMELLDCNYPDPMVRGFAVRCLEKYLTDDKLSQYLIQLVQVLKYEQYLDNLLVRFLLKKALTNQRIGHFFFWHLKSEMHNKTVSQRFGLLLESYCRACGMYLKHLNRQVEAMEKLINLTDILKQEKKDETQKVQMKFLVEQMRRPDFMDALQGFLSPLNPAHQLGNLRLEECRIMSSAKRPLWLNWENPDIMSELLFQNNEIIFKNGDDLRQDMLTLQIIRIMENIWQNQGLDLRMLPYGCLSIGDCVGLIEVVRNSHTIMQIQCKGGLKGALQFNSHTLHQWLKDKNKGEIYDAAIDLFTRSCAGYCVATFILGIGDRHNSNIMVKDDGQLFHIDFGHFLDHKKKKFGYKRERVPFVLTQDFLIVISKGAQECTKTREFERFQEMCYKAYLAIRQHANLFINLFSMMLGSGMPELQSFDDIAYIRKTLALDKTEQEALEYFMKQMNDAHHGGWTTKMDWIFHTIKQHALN
Summary of the method: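 PI3Kα at 150 ng/mL (diluted stock) in 50 mM HEPES pH 7.4, 3 mM MgCl2, 2 mM DTT, 0.05% CHAPS, 50 mM NaCl, 1 mM EGTA. Compound tested over 10–0.001 µM. Final reaction held 50 µM PIP2 and 1 µM ATP. Detection mix added for 1 h, then 665/615 nm ratio read. % inhibition versus concentration fitted by four-parameter nonlinear regression to give IC50.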

## CN(C)C(=O)c1ccc(Oc2nc(-c3cnc(N)s3)nc(N3CCOCC3)n2)cc1
[1]
  inhibition: -1%
[2]
  Drug uptake: Not Active
[3]
  Activity: Non-Toxic
[4]
  concentration at 120 h: 160 ng/g
[5]
  AUC: 32.1 µM·h
[6]
  Activity: Non-Toxic
[7]
  concentration at 120 h: 10 ng/g
Homo sapiens
  Activity: Active
[8]
  Activity: Non-Toxic
[9]
  inhibition: 1%
[10]
  inhibition: -3%
Cytochrome P450 2D6
  IC50: > 10 µM
[11]
  Tmax: 1.33 h
[12]
  inhibition: -1%
Cytochrome P450 3A4
  IC50: > 10 µM
[13]
  Cmax: 12.6 µM
[14]
  inhibition: -1%
[15]
  Activity: Non-Toxic
[16]
  Tmax: 1.5 h
[17]
  remaining at 2 h, 10 µM: 98%
[18]
  half-life: 2.66 h
[19]
  IC50: 0.03 µM
